From ChEMBL document CHEMBL1154040, “Synthesis and evaluation of novel F-18 labeled fluoroarylvaline derivatives: potential PET imaging agents for tumor detection” (Bioorg Med Chem Lett, 2009) come the findings set out here.

Data set [1] deals with Brain. The data set can be described thus: Biodistribution in S180 tumor-bearing KM mouse brain assessed per gram of tissue at 240 to 370 kBq, iv after 5 mins. The format is ADME, organism-based. Particulars: in vivo.
The subject of data set [2] is Spleen. The data set can be described thus: Biodistribution in S180 tumor-bearing KM mouse spleen assessed per gram of tissue at 240 to 370 kBq, iv after 120 mins. The format is ADME, organism-based. Particulars: in vivo, 2 h.
The test system of data set [3] is Spleen. As to the kind of experiment: Biodistribution in S180 tumor-bearing KM mouse spleen assessed per gram of tissue at 240 to 370 kBq, iv after 15 mins. Format: ADME, organism-based. Conditions: in vivo, 0.25 h.
The subject of data set [4] is Muscle tissue. The data set can be described thus: Biodistribution in S180 tumor-bearing KM mouse muscle assessed per gram of tissue at 240 to 370 kBq, iv after 120 mins. Particulars: in vivo, 2 h. Format: ADME, organism-based.
Data set [5] relates to Muscle tissue. As to the kind of experiment: Biodistribution in S180 tumor-bearing KM mouse muscle assessed per gram of tissue at 240 to 370 kBq, iv after 30 mins. Conditions: in vivo, 0.5 h. The format is ADME, organism-based.
Data set [6] concerns Muscle tissue. The data set can be described thus: Biodistribution in S180 tumor-bearing KM mouse muscle assessed per gram of tissue at 240 to 370 kBq, iv after 15 mins. The format is ADME, organism-based. Conditions: in vivo, 0.25 h.
The subject of data set [7] is Femur. The data set can be described thus: Biodistribution in S180 tumor-bearing KM mouse femur assessed per gram of tissue at 240 to 370 kBq, iv after 120 mins. The format is ADME, organism-based. Conditions: in vivo, 2 h. Summed up: (§1)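 Female KM mice (20 ± 2 g) were used 14–18 days after inoculation of 5 × 10^6 S 180 tumor cells. The ¹⁸F tracer in saline was injected into the tail vein of awake mice. Mice were killed at 5, 15, 30, 60 or 120 min, and the femur was removed, weighed and gamma-counted. Results are background-corrected %ID/g, mean ± SD, n = 4.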

Data set [8] concerns Femur. The data set can be described thus: Biodistribution in S180 tumor-bearing KM mouse femur assessed per gram of tissue at 240 to 370 kBq, iv after 60 mins. The format is ADME, organism-based. Conditions: in vivo, 1 h. Summed up: as §1
The subject of data set [9] is Femur. As to the kind of experiment: Biodistribution in S180 tumor-bearing KM mouse femur assessed per gram of tissue at 240 to 370 kBq, iv after 30 mins. Particulars: in vivo, 0.5 h. Format: ADME, organism-based. A digest of the protocol: as §1
Data set [10] deals with Femur. As to the kind of experiment: Biodistribution in S180 tumor-bearing KM mouse femur assessed per gram of tissue at 240 to 370 kBq, iv after 15 mins. Format: ADME, organism-based. Conditions: in vivo, 0.25 h. Summed up:
as §1

Data set [11] has as its system Femur. The data set can be described thus: Biodistribution in S180 tumor-bearing KM mouse femur assessed per gram of tissue at 240 to 370 kBq, iv after 5 mins. The format is ADME, organism-based. Conditions: in vivo. Summed up:
as §1

Data set [12] concerns Kidney. As to the kind of experiment: Biodistribution in S180 tumor-bearing KM mouse kidney assessed per gram of tissue at 240 to 370 kBq, iv after 30 mins. The format is ADME, organism-based. Particulars: in vivo, 0.5 h.
Data set [13] concerns Kidney. As to the kind of experiment: Biodistribution in S180 tumor-bearing KM mouse kidney assessed per gram of tissue at 240 to 370 kBq, iv after 5 mins. The format is ADME, organism-based. Conditions: in vivo.
Data set [14] deals with Lung. The data set can be described thus: Biodistribution in S180 tumor-bearing KM mouse lung assessed per gram of tissue at 240 to 370 kBq, iv after 60 mins. The format is ADME, organism-based. Particulars: in vivo, 1 h.
Data set [15] concerns Lung. As to the kind of experiment: Biodistribution in S180 tumor-bearing KM mouse lung assessed per gram of tissue at 240 to 370 kBq, iv after 15 mins. Particulars: in vivo, 0.25 h. Format: ADME, organism-based.
Data set [16] concerns Heart. The data set can be described thus: Biodistribution in S180 tumor-bearing KM mouse heart assessed per gram of tissue weight at 240 to 370 kBq, iv after 120 mins. The format is ADME, organism-based. Particulars: in vivo, 2 h.
Data set [17] relates to Heart. The data set can be described thus: Biodistribution in S180 tumor-bearing KM mouse heart assessed per gram of tissue weight at 240 to 370 kBq, iv after 60 mins. Format: ADME, organism-based. Conditions: in vivo, 1 h.
The subject of data set [18] is Blood. The data set can be described thus: Biodistribution in S180 tumor-bearing KM mouse blood assessed per gram of tissue weight at 240 to 370 kBq, iv after 30 mins. The format is ADME, organism-based. Particulars: in vivo, 0.5 h.
The test system of data set [19] is Blood. As to the kind of experiment: Biodistribution in S180 tumor-bearing KM mouse blood assessed per gram of tissue weight at 240 to 370 kBq, iv after 15 mins. Conditions: in vivo, 0.25 h. The format is ADME, organism-based.
For data set [20], the system named is Blood. The data set can be described thus: Stability in tumor bearing KM mouse blood after 30 mins at 4 MBq, iv. Format: ADME, tissue-based. Conditions: 0.5 h. A digest of the protocol: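 Blood from tumor-bearing mice was collected after tracer injection and centrifuged at once for 5 min at 13,200 rpm. Supernatants from both centrifugation steps were combined, loaded onto a C18 Sep-Pak cartridge, washed with 2 ml water, then eluted.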

Data set [21] has as its system Brain. As to the kind of experiment: Biodistribution in S180 tumor-bearing KM mouse brain assessed per gram of tissue at 240 to 370 kBq, iv after 120 mins. The format is ADME, organism-based. Particulars: in vivo, 2 h.
The nature of data set [22]: Ratio of drug level in S180 tumor to blood in KM mouse at 240 to 370 kBq, iv after 30mins. The format is ADME, organism-based. Conditions: tumour, 0.5 h.
Data set [23] can be described thus: Ratio of drug level in S180 tumor to brain KM mouse at 240 to 370 kBq, iv after 15 mins. Format: ADME, organism-based. Particulars: in vivo, 0.25 h.

Structures are written as SMILES.

For the molecule `CC(C)[C@H](NC(=O)c1ccc([N+](=O)[O-])cc1[18F])C(=O)O`, the Drug uptake turned out to be 0.15 %ID in the data set with Brain [1]; 0.16 %ID with Spleen [2]; 0.6 %ID in the data set on Spleen [3]; 0.12 %ID in the data set on Muscle tissue [4]; 0.21 %ID in the data set with Muscle tissue [5]; 0.47 %ID in the data set on Muscle tissue [6]. Moreover, the Drug uptake amounted to 2.15 %ID in the data set with Femur [7]; 2.47 %ID in the data set on Femur [8]; 3.38 %ID in the data set on Femur [9]; 4.02 %ID in the data set with Femur [10]; 3.61 %ID in the data set on Femur [11]; 1.36 %ID in the data set with Kidney [12]. For the same molecule, the Drug uptake with Kidney [13] amounted to 11.9 %ID; in the data set with Lung [14], 1.14 %ID; in the data set on Lung [15], 2.01 %ID; in the data set with Heart [16], 0.05 %ID; in the data set on Heart [17], 0.11 %ID; with Blood [18] it was 0.24 %ID. Further, the figures for the Drug uptake in the data set on Blood [19] and in the data set with Brain [21] were 1.27 %ID and 0.01 %ID, respectively. Besides, the Stability result in the data set on Blood [20] is recorded as “Stable”. Further, the tumor/blood ratio in data set [22] turned out to be 2.32. Also, the tumor/brain ratio in [23] came to 10.4.

Regarding `OC[C@H]1O[C@@H](O)[C@H]([18F])[C@@H](O)[C@@H]1O` [FLUDEOXYGLUCOSE-F18], the Drug uptake in the data set with Brain [1] is on record as 2.4 %ID; in the data set on Spleen [2] it was 0.78 %ID; in the data set with Spleen [3], 0.95 %ID; in the data set on Muscle tissue [4], 0.78 %ID; in the data set with Muscle tissue [5] it was 1.07 %ID; with Muscle tissue [6] it was 1.14 %ID. Besides, the Drug uptake in the data set on Kidney [12] is 0.61 %ID; with Kidney [13] it was 2.16 %ID; in the data set with Lung [14], 0.57 %ID; in the data set on Lung [15] it was 0.77 %ID; in the data set on Heart [16], 6.27 %ID; in the data set on Heart [17], 3.24 %ID. The values for the Drug uptake in the data set on Blood [18], with Blood [19] and in the data set on Brain [21] were 0.16 %ID, 0.46 %ID and 1.28 %ID, respectively. The tumor/brain ratio in data set [23] turned out to be 0.59.

Consider `COC(=O)[C@@H](NC(=O)c1ccc([N+](=O)[O-])cc1[18F])C(C)C`, for which the Drug uptake in the data set on Brain [1] is 0.99 %ID; in the data set on Spleen [2], 0.05 %ID; in the data set with Spleen [3], 1.13 %ID; in the data set with Muscle tissue [4], 0.58 %ID; with Muscle tissue [5], 0.82 %ID; in the data set with Muscle tissue [6] it was 1.39 %ID. Further, the Drug uptake in the data set on Femur [7] is on record as 2.01 %ID; in the data set with Femur [8] it was 2.09 %ID; in the data set on Femur [9] it was 2.11 %ID; with Femur [10] it was 2.23 %ID; in the data set with Femur [11] it was 1.6 %ID; in the data set with Kidney [12], 3.8 %ID. The Drug uptake with Kidney [13] is reported as 17.9 %ID; in the data set with Lung [14], 0.31 %ID; in the data set on Lung [15] it was 2.57 %ID; with Heart [16], 0.08 %ID; with Heart [17], 0.19 %ID; with Blood [18], 0.68 %ID. Further, the Drug uptake is reported as 2.18 %ID with Blood [19] and 0.12 %ID with Brain [21]. Besides, the Stability entry with Blood [20] was “Stable”. The tumor/blood ratio in [22] is 2.91. Besides, the tumor/brain ratio in data set [23] worked out at 3.42.
